RBBP9 inhibitor = human RBBP9 hydrolase inhibition. O75884. recombinant RBBP9, FP-Rh probe fluorescence polarization. inhibition, % at 7.94 µM. hit rate 0.2% among 220,000. AID 1515;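 active means inhibition above the campaign mean of all tested compounds plus 3 SD, cut at about 14% in these data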
Target sequence (O75884 whole entry, looked up): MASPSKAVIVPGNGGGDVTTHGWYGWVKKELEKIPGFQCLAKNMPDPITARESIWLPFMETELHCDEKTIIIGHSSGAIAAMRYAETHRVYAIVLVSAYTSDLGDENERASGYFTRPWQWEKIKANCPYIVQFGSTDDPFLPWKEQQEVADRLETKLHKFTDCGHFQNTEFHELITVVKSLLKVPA
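Material: RBBP9 protein. Amount: RBBP9 at 2.5 µM in dispensed solution, before mixing. Schedule: 30 min then 45 min, 25 °C. Medium: Tris buffer pH 8.0, NaCl, Pluronic. Measured by: fluorescence polarization. Measure: percent inhibition from mP, scaled between DMSO and no-protein wells. Replication: one well per compound.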
p47phox inh = p47phox (human) inhibition | p47phox/p22phox peptide binding, fluorescence polarization, 2 h | hit rate 0.53% among 220,000 | inhibition, % at 24.7 µM | P14598
Target sequence (P14598 whole entry, looked up): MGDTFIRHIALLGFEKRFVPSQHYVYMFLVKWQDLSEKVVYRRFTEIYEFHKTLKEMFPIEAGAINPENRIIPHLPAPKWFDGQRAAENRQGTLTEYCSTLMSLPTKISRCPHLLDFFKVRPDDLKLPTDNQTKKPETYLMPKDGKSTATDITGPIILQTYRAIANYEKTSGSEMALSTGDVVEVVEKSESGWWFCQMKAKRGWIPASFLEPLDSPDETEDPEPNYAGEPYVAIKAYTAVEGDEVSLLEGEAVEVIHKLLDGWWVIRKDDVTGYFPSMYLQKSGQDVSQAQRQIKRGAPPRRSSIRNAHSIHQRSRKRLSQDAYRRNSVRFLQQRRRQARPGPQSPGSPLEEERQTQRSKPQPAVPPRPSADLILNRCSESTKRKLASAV
Wee1 stabilizer = blocks degradation of human Wee1 kinase; hit rate 1.2% among 220,000; reporter increase, % at 5 µM; HeLa Luc-Wee1K328M stability, luciferase luminescence; 100% = proteasome inhibitor MG132 effect;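 active means activation above the mean of all tested compounds plus 3 SD, set per screening run, cut at about 8.8% in these data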;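 further: cells exposed to compound for 20 h before luminescence read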
eIF4E 4G PPI = eIF4E/eIF4G interaction inhibition in translation initiation. P63073+Q04637. inhibition, % at 21.7 µM. TR-FRET eIF4E-eIF4GI(517-606) binding, 2 h. hit rate 0.37% among 220,000
14-3-3 Bad inh = disrupts binding of bovine 14-3-3 zeta to phospho-Bad peptide; P63103; TR-FRET 14-3-3zeta/Dy647-pBad peptide displacement, 1 h; inhibition, % at 21.7 µM; hit rate 0.71% among 220,000; AID 781;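 active means inhibition above about 70%, limit read from the data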
Wee1 stab conf = human Wee1 degradation inhibition, confirmation; shares compounds with Wee1 stabilizer; HeLa Luc-Wee1K328M degradation, luminescence; vehicle 0%, proteasome-blocked wells 100%; activation, % at 5 µM; hit rate 4% among 1,100; AID 1410; in the data active means activation above about 8.9%
A number is an active result; - = inactive; . = no result given; [ ] = another dose, or the depositor's remark. Rows were chosen to be rich in hits. Some 2.8% of all compounds tested hit in one or more screens of this group.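 How the source made its calls, unless noted: active means inhibition above about 30% (limit read from the data); inactive means the rest.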

SMILES	RBBP9 inhibitor	p47phox inh	Wee1 stabilizer	eIF4E 4G PPI	14-3-3 Bad inh	Wee1 stab conf
O=C(CN1CCN(c2ccccn2)CC1)N1CC(O)CO1 (stereo unspecified)	-	-	18	-	-	-
CCOC(=O)Cn1c(C(C)=O)nc2ccccc21	-	-	12	-	-	-
O=C(CCc1n[nH]c(=O)[nH]c1=O)Nc1cccc([N+](=O)[O-])c1	-	-	13	-	-	-
CCN1CCN(c2ccc([N+](=O)[O-])cc2S(=O)(=O)N2CCOCC2)CC1	-	-	11	-	-	-
CCOC(=O)c1nc2cc3n(c(CC(C)C)c-2c1C)CC(C)=C3C	-	-	-	-	-	.
Cc1cc(=O)n2[nH]c(NCc3c(F)cccc3Cl)nc2n1	-	-	-	-	-	.
COc1ccc(C2c3ccsc3CCN2C(=O)NC(C)(C)C)cc1 (stereo unspecified)	-	-	-	-	-	.
Cc1cccc(C)c1NC(=O)c1c(-c2ccccc2)noc1C	-	-	11	-	-	-
CCC1(CC)Cc2ccccc2C(C2=C(O)CC(C)(C)CC2=O)=N1	-	-	-	-	-	.
Cc1ccc(S(=O)(=O)N(C)CCCC(=O)NC(C)(C)C)cc1	-	-	12	-	-	-
COc1ccc(C(=O)/C=C/Nc2ccc(S(=O)(=O)Nc3nc(C)cc(C)n3)cc2)cc1OC	-	-	-	-	-	.
Cn1c(=O)oc2cc(S(=O)(=O)Nc3ccc4c(c3)OCO4)ccc21	-	-	-	-	-	.
Cc1ccc(CNC(=O)CCC2CCCN(Cc3ccc4cccc(F)c4n3)C2)o1 (stereo unspecified)	-	-	-	-	-	.
COC(=O)/C=C/c1ccc(OC(=O)OC)c(OC(=O)OC)c1	-	-	12	-	-	-
CCOc1ccc(-c2nc(-c3cccnc3)no2)cc1	-	-	-	-	-	.
COc1ccc(-c2nc(CC(=O)O)cs2)cc1	-	-	-	-	-	.
COc1cc(/C=C2\SC(=S)N(N3CCOCC3)C2=O)cc(OC)c1OC	-	-	-	-	-	.
O=S(=O)(c1ccccc1)n1c(C(O)c2ccccn2)cc2ccccc21 (stereo unspecified)	-	-	-	-	-	.
CCOC(=O)c1c2n(c3ccc(O)cc13)CCC2	-	-	11	-	-	-
O=C(C[n+]1ccc(Cc2ccccc2)cc1)Nc1ccccc1	-	-	-	-	-	.
Cn1c(=O)c2c(ncn2CCCc2ccccc2)n(C)c1=O	-	-	12	-	-	-
S=C(NCc1ccc2c(c1)OCO2)NC1CC1	-	-	-	-	-	.
COCCNCc1nc2sc(C)c(-c3ccccc3)c2c(=O)[nH]1	-	-	-	-	-	.
CC(=O)c1ccc(NC(=O)C(C)N2CCN(C/C=C/c3ccccc3)CC2)cc1 (stereo unspecified)	-	-	-	-	-	.
C=CCNC(=S)Nc1cc(Cl)ccc1OC	-	-	-	-	-	.
SMILES	RBBP9 inhibitor	p47phox inh	Wee1 stabilizer	eIF4E 4G PPI	14-3-3 Bad inh	Wee1 stab conf
COc1ccc(N2CCC(CNC(=S)Nc3cccc(C)c3)C2)cc1 (stereo unspecified)	-	-	11	-	-	-
Cc1nc(-c2ccccc2)sc1-c1ccnn1C	-	-	18	-	-	-
CC(C)/C=N/Nc1nc2c(c(=O)n(C)c(=O)n2C)n1C	-	-	12	-	-	-
CCNCc1ccc(OCc2ccccc2F)c(OC)c1	-	-	-	-	-	.
O=C(Nc1ccccc1)Nc1cc(OCC(F)(F)F)cc(OCC(F)(F)F)c1	-	-	14	-	-	-
S=C(NCCc1ccccc1)Nc1cccc2cnccc12	-	-	-	-	-	.
c1ccc(-c2cc3c(ccc4nonc43)nn2)cc1	-	-	-	-	-	.
COc1cc(CNCCCCO)ccc1OCc1ccccc1F	-	-	12	-	-	-
O=C(CCNC(=O)c1ccccc1)Oc1ccc([N+](=O)[O-])cc1	-	-	-	-	-	.
CCCCOC(=O)c1ccccc1N1C(=O)C2C3CCC(C3)C2C1=O (stereo unspecified)	-	-	12	-	-	-
Cc1c(NC(=O)C(C)OC(=O)c2cccs2)c(=O)n(-c2ccccc2)n1C (stereo unspecified)	-	-	30	-	-	-
CN(Cc1cnn(C)c1)S(=O)(=O)c1cccc([N+](=O)[O-])c1	-	-	-	-	-	.
CCC(C)[C@H](NC(=O)N1CCN(c2cccc(C(F)(F)F)c2)CC1)C(=O)OC (stereo partly specified)	-	-	12	-	-	-
COC(=O)c1sccc1NC(=O)C1CCCCC1C(=O)O (stereo unspecified)	-	-	-	-	-	.
CC(C1CC1)N(Cc1ccccc1)C(=O)NC(=O)c1ccc(F)cc1 (stereo unspecified)	-	-	34	-	-	-
COc1ccc(N2CCN(CCNC(=O)c3ccc4c(c3)[nH]c(=S)n3c5ccccc5nc43)CC2)cc1	-	-	-	-	-	.
Cc1c(O)cc2n(c1=O)-c1ccccc1C2(C)C	-	-	-	-	-	.
CCCc1cc(=O)n2[nH]c(-c3ccc(C)cc3)cc2n1	-	-	13	-	-	-
O=C(c1ccc(F)cc1)n1ccc(-c2cnc(-c3ccccc3)s2)n1	-	-	15	-	-	-
Cc1csc2sc(-c3ccnc(SCC(=O)NCc4ccccc4)n3)c(C)c12	-	-	14	-	-	22
CC1CCCCC1NC(=O)COC(=O)c1cc(=O)c2ccccc2o1 (stereo unspecified)	-	-	-	-	-	.
CCn1ncc(Br)c1C(=O)Nc1ccc2c(c1)OCCO2	-	-	-	-	-	.
COc1ccccc1/C=C/C(=O)Nc1ccc2c(c1)CCC2	-	-	11	-	-	-
C=CC(=O)NCCCc1cc(C(C)(C)C)c(O)c(C(C)(C)C)c1	-	-	-	-	-	.
COC(=O)c1ccc(COc2ccccc2/C=C(\C#N)C(=O)Nc2ccccc2C)cc1	-	-	20	-	-	-
SMILES	RBBP9 inhibitor	p47phox inh	Wee1 stabilizer	eIF4E 4G PPI	14-3-3 Bad inh	Wee1 stab conf
CC(=O)Nc1ccccc1C(=O)C(=O)Nc1ccc(C)c(F)c1	-	-	18	-	-	-
O=C(COC(=O)c1cc(=O)c2ccccc2o1)NC1CCCCC1	-	-	17	-	-	-
CNNC(=S)NC1CC2CC1C1C=CCC21 (stereo unspecified)	-	-	-	-	-	.
CSc1ccccc1NC(=O)CN(C)CC(=O)NCc1ccccc1	-	-	-	-	-	.
CCc1ccc2oc(-c3cc(N)ccc3Cl)nc2c1	-	-	-	-	-	.
CCCn1ncc(CN2CCN(Cc3ccc(C)o3)C(CCO)C2)c1C (stereo unspecified)	-	-	11	-	-	-
NC(=O)CC1NC(=O)c2cc([N+](=O)[O-])cc(I)c2OCCC(C(N)=O)NC(=O)[C@@H]2CCCN2C1=O (stereo partly specified)	-	-	-	-	-	.
Cc1ccsc1/C=C1\CCc2ccccc2C1=O	-	-	16	-	-	-

Source: PubChem
